According to article PMC11635510 (ACS Omega, 2024):
Entries after “also recorded” stand apart in the source; their conditions may differ.

Assays:
BChE [1] = target: T1, BChE (Homo sapiens, UniProt P06276); test: biochemical; assay type: biochemical; details: for fold better BChE inhibitory activity in comparison with positive control: vs donepezil (positive control)
AChE [2] = target: T2, AChE (Homo sapiens, UniProt P22303); test: biochemical
GSK-3β mRNA = GSK-3β mRNA level by quantitative PCR in SH-SY5Y; assay type: cell-based
BChE [3] = target: T1, BChE; test: Enzyme kinetic study; assay type: biochemical
Method in brief: (§1)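 Inhibition type and Km taken from Lineweaver–Burk double-reciprocal plots. Ki derived from secondary plots of line slope versus inhibitor concentration and of 1/Vmax versus inhibitor concentration. Cholinesterase activity was measured by a modified Ellman method.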

[4] = Toxicity assay on SH-SY5Y; assay type: cell-based; details: human, SH-SY5Y neuroblastoma cells
Method in brief: (§2)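 SH-SY5Y cells were cultured in DMEM/F12 with 15% fetal bovine serum, 100 units/mL penicillin and 100 μg/mL streptomycin. Viability was read by MTT after 72 h exposure to test compound. Results are mean ± SEM of five independent experiments, each in triplicate; p < 0.05 was taken as significant.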

[5] = system: SH-SY5Y neuroblastoma cell line; test: Toxicity assay on SH-SY5Y; assay type: cell-based; details: concentrations below 50 μM; 72 h; MTT
Method in brief: as §2

GSK-3α mRNA = GSK-3α mRNA level by quantitative PCR in SH-SY5Y; assay type: cell-based; details: 25 μM
Method in brief: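 Cells were exposed to test compound at 25 μM. Total RNA was extracted with RNX-plus reagent following the manufacturer's protocol, and transcript levels were then quantified by real-time PCR.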

AChE [6] = target: T2, AChE; test: Enzyme kinetic study; assay type: biochemical
Method in brief: as §1

T2 sequence (P22303 32-614): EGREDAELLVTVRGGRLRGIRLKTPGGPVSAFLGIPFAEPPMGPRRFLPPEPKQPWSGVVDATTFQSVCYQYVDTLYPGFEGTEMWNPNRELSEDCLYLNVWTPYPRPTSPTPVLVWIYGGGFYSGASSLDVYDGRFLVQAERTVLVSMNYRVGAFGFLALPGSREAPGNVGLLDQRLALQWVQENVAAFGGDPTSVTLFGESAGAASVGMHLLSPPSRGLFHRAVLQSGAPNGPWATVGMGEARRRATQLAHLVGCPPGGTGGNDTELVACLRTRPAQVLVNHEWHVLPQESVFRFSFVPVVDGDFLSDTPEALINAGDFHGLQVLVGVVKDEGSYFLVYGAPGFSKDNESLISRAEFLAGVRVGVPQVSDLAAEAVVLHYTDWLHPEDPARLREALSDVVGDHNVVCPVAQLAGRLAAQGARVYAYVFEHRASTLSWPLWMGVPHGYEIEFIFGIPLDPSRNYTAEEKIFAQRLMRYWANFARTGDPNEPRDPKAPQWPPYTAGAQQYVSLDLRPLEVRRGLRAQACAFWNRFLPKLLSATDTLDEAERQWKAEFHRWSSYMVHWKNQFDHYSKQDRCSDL
T1 sequence (P06276 29-602, species assumed): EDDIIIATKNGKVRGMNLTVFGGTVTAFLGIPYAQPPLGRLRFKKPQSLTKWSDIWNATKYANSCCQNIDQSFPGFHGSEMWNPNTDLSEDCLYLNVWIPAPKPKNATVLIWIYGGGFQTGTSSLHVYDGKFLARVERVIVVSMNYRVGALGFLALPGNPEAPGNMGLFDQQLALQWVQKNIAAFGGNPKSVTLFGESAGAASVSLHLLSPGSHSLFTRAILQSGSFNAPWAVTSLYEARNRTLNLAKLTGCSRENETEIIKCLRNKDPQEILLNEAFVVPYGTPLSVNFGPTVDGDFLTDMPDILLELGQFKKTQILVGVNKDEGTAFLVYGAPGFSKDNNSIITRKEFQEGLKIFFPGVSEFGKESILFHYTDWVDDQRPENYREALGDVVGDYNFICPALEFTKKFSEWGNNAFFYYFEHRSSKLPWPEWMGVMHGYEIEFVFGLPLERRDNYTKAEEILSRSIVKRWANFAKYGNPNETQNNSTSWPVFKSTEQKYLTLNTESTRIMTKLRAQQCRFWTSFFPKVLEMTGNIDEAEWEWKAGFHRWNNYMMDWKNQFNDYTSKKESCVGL

SMILES	IC50 (BChE [1]) [µM]	IC50 (AChE [2]) [µM]	also measured
O=C(NCc1ccc[n+](Cc2ccccc2)c1)c1ccc(CN2C(=O)c3ccccc3C2=O)cc1.[Br-] [Compound 7a]	0.32 ± 0.06	9.71 ± 0.83	fold better BChE inhibitory activity in comparison with positive control (BChE [1]): around 33 fold
O=C(NCc1ccc[n+](Cc2ccccc2F)c1)c1ccc(CN2C(=O)c3ccccc3C2=O)cc1 [Compound 7b]	0.31 ± 0.02	1.19 ± 0.45	–
O=C(NCc1ccc[n+](Cc2cccc(F)c2)c1)c1ccc(CN2C(=O)c3ccccc3C2=O)cc1.[Cl-] [Compound 7c]	0.08 ± 0.01	3.98 ± 0.21	reduction of GSK-3β mRNA level (GSK-3β mRNA; 25 μM): 25%; mRNA level of GSK-3β (GSK-3β mRNA; 25 μM, relative to control group): ~75%; effect on mRNA level of GSK-3β (in words) (GSK-3β mRNA; SH-SY5Y, compared to control group): decreased; also recorded: could reduce the mRNA level of GSK-3β; Ki (BChE [3]): 0.13 µM; inhibition mode (BChE [3]; Lineweaver-Burk plot, BChE): mixed-type inhibition mode; also recorded: mixed inhibitor; fold better BChE inhibitory activity in comparison with positive control (BChE [1]): 132 fold; viability at 72 h, 50 µM [4]: ~80%; toxicity on SH-SY5Y at fewer concentrations [5]: did not exhibit any toxicity; effect on the mRNA level of GSK3α (GSK-3α mRNA): no noticeable effect
O=C(NCc1ccc[n+](Cc2ccc(F)cc2)c1)c1ccc(CN2C(=O)c3ccccc3C2=O)cc1 [Compound 7d]	0.33 ± 0.01	11.1 ± 1.29	–
O=C(NCc1ccc[n+](Cc2cccc(Cl)c2)c1)c1ccc(CN2C(=O)c3ccccc3C2=O)cc1 [Compound 7f]	0.56 ± 0.19	2.66 ± 0.88	–
O=C(NCc1ccc[n+](Cc2cccc(Br)c2)c1)c1ccc(CN2C(=O)c3ccccc3C2=O)cc1 [Compound 7i]	0.15 ± 0.01	2.1 ± 0.49	–
O=C(NCc1ccc[n+](Cc2ccc(Br)cc2)c1)c1ccc(CN2C(=O)c3ccccc3C2=O)cc1.[Br-] [Compound 7j]	–	0.26 ± 0.07	Ki (AChE [6]): 0.94 µM; secondary inhibition constant (Kis) (AChE [6]; 1/Vmax vs inhibitor concentration, AChE): 4.29 µM; inhibition mode (AChE [6]; Lineweaver-Burk plot, AChE): mixed mode of inhibition; also recorded: mixed-type inhibition pattern
O=C(NCc1ccc[n+](Cc2ccc([N+](=O)[O-])cc2)c1)c1ccc(CN2C(=O)c3ccccc3C2=O)cc1 [Compound 7l]	20.4 ± 2.55	5.06 ± 2.4	–
CCCCC[n+]1cccc(CNC(=O)c2ccc(CN3C(=O)c4ccccc4C3=O)cc2)c1 [Compound 7p]	18.6 ± 1.21	6.29 ± 0.76	–
CC[n+]1cccc(CNC(=O)c2ccc(CN3C(=O)c4ccccc4C3=O)cc2)c1 [Compound 7q]	0.49 ± 0.04	–	inhibition at 50 µM (AChE [2]; read-out: AChE % inhibition at 50 μM): 33.6 ± 2.9%
